Bioassay records (PubChem BioAssay)
The list is not random: actives were taken first. Their share in the collection is about 2.1%.
MT1-MMP txn act: activates MT1-MMP transcription. HT1080 MT1-MMP promoter luciferase reporter, luminescence, overnight; stronger effect = higher value. activation factor at 10 µM. 86,000 compounds, 0.16% hits;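 active means activation factor of at least 2 for MT1-MMP transcription at 10 µM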
TNAP act mid DEA: activates human TNAP at intermediate phosphate acceptor concentration. AID 813. purified TNAP, CDP-star luminescence, 100 mM DEA, 30 min; stronger effect = higher value; scale: 0 levamisole-inhibited, 1 vehicle-only enzyme. 64,000 tested, under 10 active. activation factor at 20 µM;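 active means activation factor of at least 2 at 20 µM, relative to controls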
MMP-13 inhibitor: blocks human MMP13 activity | P45452 | 65,000 compounds, 0.07% hits | inhibition, % at 4 µM | MMP-13 fTHP FRET cleavage, Mca fluorescence;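 active means inhibition above the mean of compound-free control plate wells plus 3 SD, cut at about 14% in these data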;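 further: 0% = DMSO wells and 100% = wells with reference MMP-13 inhibitor after basal subtraction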
SF-1 act: activates the human nuclear receptor SF-1. Q13285. CHO-K1 Gal4-SF-1 LBD luciferase reporter; % increase over DMSO SF-1-specific signal. activation, % at 10 µM. 65,000 compounds, 1.9% hits. AID 522;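 active means activation above the mean activation of all tested compounds plus 3 SD, cut at about 50% in these data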
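Material: Transient Gal4-SF-1 LBD reporter, CHO-K1 | Input: 4,000 cells/well | Dosing: One dose, 10 µM compound, 1% DMSO | Incubation: 20 h compound treatment, 37 °C | Detection: SteadyLite luciferase luminescence | Evaluation: Percent activation relative to DMSO median and mock-transfected background | Benchmarks: DMSO-treated SF-1-transfected cells as negative, DMSO-treated mock-transfected cells lacking SF-1 as background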
RORA act: activates the human nuclear receptor RORA; 65,000 compounds, 1.5% hits; activation, % at 10 µM; CHO-K1 Gal4-RORA LBD luciferase reporter, luminescence; percent increase over mock-subtracted basal signal; P35398;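 active means activation above the mean of all tested compounds plus 3 SD, cut at about 49% in these data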;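 further: 0% = DMSO-treated RORA cells and 100% = added signal equal to DMSO minus mock-transfected cells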
Target sequence (P35398 whole entry, looked up, the tested form may be a part): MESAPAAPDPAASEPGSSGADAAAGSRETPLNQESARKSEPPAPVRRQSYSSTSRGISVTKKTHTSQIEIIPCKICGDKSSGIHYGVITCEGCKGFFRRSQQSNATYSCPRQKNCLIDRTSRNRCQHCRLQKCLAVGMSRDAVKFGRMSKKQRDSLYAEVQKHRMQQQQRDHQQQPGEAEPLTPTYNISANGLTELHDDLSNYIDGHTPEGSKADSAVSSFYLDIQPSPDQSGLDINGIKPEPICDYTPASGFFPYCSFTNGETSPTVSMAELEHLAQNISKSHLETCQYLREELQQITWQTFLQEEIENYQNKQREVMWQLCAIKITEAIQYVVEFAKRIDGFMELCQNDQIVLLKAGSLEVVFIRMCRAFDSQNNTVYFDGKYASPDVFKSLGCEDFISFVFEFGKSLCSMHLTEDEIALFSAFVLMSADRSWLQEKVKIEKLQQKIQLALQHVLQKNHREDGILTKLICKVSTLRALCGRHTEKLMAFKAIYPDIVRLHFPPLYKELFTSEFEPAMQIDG
* = called active by the depositor; . = no result given; ! = not active in a repeat.

SMILES | MT1-MMP txn act | TNAP act mid DEA | MMP-13 inhibitor | SF-1 act | RORA act
CCCCC(=O)Nc1ccc(C(=O)Nc2ccc3c(c2)OCO3)cc1 | 1.2 | 0.8 | 2 | 51* | 60*
COc1ccc(CS(=O)(=O)/C(Cl)=C(/Cl)C(=O)Nc2ccc(OC)nc2)cc1 | 0.3 | . | . | . | .
CN(C(=O)Cc1ccccc1)n1cnnc1 | 1.1 | . | . | . | .
COCCCn1cnc2oc3nc4ccccc4nc3c2c1=O | 1.1 | 0.9 | -89 | 34 | 50*
O=C(Nc1ccc(CN2CCOCC2)cc1)c1cc2ccccc2o1 | 0.6 | 0.9 | 0 | 86* | 10
Clc1ccc(-c2nnc(N3CCCC3)nn2)cc1 | . | 0.9 | 0 | 41 | 55*
COc1cccc(C(=O)Nc2ccc(N(C)C)cc2)c1OC | . | 1 | -2 | 50* | 43
CCC(C)c1ccc(NC(=O)c2cccnc2)cc1 (configuration not stated) | 1.5 | 0.8 | -1 | 112* | 93*
c1ccc(CNc2ncnc3c2ncn3C2CCCCO2)cc1 (configuration not stated) | 1.7 | 1 | -3 | 60* | 68*
COc1ccc(-c2cc3nc4c(c(=O)n3[nH]2)CCC4)cc1 | 1.1 | 0.9 | -82 | 63* | 54*
Cn1c2ccccc2c2ncn(CCC3=CCCCC3)c(=O)c21 | 1.5 | 0.9 | -17 | 51* | 48
O=C(CSCC(=O)N1CCOCC1)Nc1nc(-c2ccc3c(c2)OCO3)cs1 | 1.5 | 1 | 2 | 48 | 52*
Cn1cccc1C(=O)OCc1cc(Cl)cc2c1OCOC2 | 1.5 | 0.9 | 7 | 60* | 24
COC(=O)C1=C(C)NC(=O)C1(NS(=O)(=O)c1ccc(NC(C)=O)cc1)C(F)(F)F (configuration not stated) | 1.1 | . | . | . | .
COc1ccc(-c2ncc3ccccn23)cc1 | 1.2 | 0.9 | -3 | 53* | 21
Cc1csc(NC(=O)c2cnc3ccccn3c2=O)n1 | 1.3 | 1 | -6 | 61* | 34
O=C(OCC(=O)N1CCCCCC1)c1n[nH]c(=O)c2ccccc12 | 1.2 | 0.9 | 1 | -9 | -12
COC(=O)N1CC=CC1(C)C(=O)NCCN1CCOCC1 (configuration not stated) | 1 | . | . | . | .
c1csc(-c2ccc3ccccc3n2)c1 | 1.7 | 0.9 | -32 | 79* | 26
Cc1ccc2[nH]cc(C(=O)NCc3cccs3)c(=O)c2c1 | 1.3 | . | . | . | .
COCC(=O)Nc1cccc(Br)c1 | 1.1 | 1 | 1 | 4 | 5
O=C(Nc1ccc(CN2CCOCC2)cc1)c1ccccc1F | 1.6 | . | . | . | .
CC(C)C1N=C(c2ccc3c(c2)OCO3)CC(c2ccccc2O)N1 (configuration not stated) | 2* | . | . | . | .
Cn1cccc1C(=O)OCC(=O)Nc1ccc2c(c1)CCC2 | 1.4 | 1 | -2 | 5 | 28
CCOc1ccc2nnc(-c3ccc(Br)cc3)n2n1 | 1 | . | . | . | .
SMILES | MT1-MMP txn act | TNAP act mid DEA | MMP-13 inhibitor | SF-1 act | RORA act
CC1N(C)c2cc(NC(=O)c3ccco3)ccc2C1(C)C (configuration not stated) | 1.4 | 1 | -4 | 71* | 33
COc1ccc(NC(=O)Nc2ccc3nccnc3c2)cc1 | 1.3 | 0.9 | -1 | 51* | 57*
O=C(Nc1ccc(NC(=O)c2ccco2)nc1)c1cccnc1 | 1.2 | 0.9 | -4 | 55* | 22
Cc1ccc(CO/N=C\Cc2snc(Sc3ncc(C(F)(F)F)cc3Cl)c2C#N)cc1 | 1.1 | . | . | . | .
CC1=Nc2ccccc2/C1=C\c1nc(-c2ccc(F)cc2)oc1O | 1 | . | . | . | .
COc1ccc(NC(=O)Nc2nccs2)cc1 | 1.1 | 0.9 | 2 | 73* | 64*
COC(=O)c1cc(COc2ccc3c4c(c(=O)oc3c2)CCC4)c(C)o1 | 1 | . | . | . | .
CCOC(=O)Nc1ccc2c(c1)Nc1ccccc1S2 | 1.1 | 0.8 | 2 | 1 | 53*
O=C(CSc1nn(-c2ccccc2)c(=S)s1)NC(=O)NCc1ccco1 | 1 | . | . | . | .
Cc1cccc(-n2ncc3c(N4CC(C)CC(C)C4)ncnc32)c1 (configuration not stated) | 1.2 | 0.9 | -6 | 51* | 47
O=C(Nc1ccc(Cl)cc1)N(Cc1cccs1)Cc1cccs1 | 1.1 | 1 | 2 | 9 | -7
CCOC(=O)CN1CC23C=CC(O2)C(C(=O)Nc2cc(OC)ccc2OC)C3C1=O (configuration not stated) | 1 | 1 | 14* | -6 | 2
Cc1ccc(S(=O)(=O)NCC(=O)OC(C)C(=O)Nc2ncc(Cl)cc2Cl)cc1 (configuration not stated) | 1.1 | . | . | . | .
C=CCn1c(-c2ccc(Cl)cc2)c[nH]c1=S | 1.2 | 1 | 2 | 6 | 2
Nc1nc(-c2cccs2)cs1 | 1.4 | . | . | . | .
Cc1ccc(C2NC(=O)c3ccccc3N2)s1 (configuration not stated) | 0.6 | 0.9 | -41 | 89* | 77*
COc1ccc(-c2cc(C(=O)N3CCN(c4ccccn4)CC3)c3ccccc3n2)cc1 | 1.8 | 0.9 | -18 | 90* | 74*
CCOC(=O)c1sc2ccc(S(=O)(=O)N3CC(C)CC(C)C3)cc2c1N (configuration not stated) | 1.2 | . | . | . | .
CC(=O)c1cccc(NC(=O)c2cnn3ccccc23)c1 | 1 | 1 | -6 | 67* | 9
CNC(=O)[C@H](C)/C=C/C(NC(=O)OCc1ccccc1)c1ccc(C(=O)OC)cc1 (some centres not stated) | 1.2 | . | . | . | .
Cc1ccc2nc(NC(=O)C3CCCN(S(=O)(=O)c4cnc[nH]4)C3)sc2c1 (configuration not stated) | 1.4 | 0.9 | 6 | 26 | 54*
Cc1nc2ccc(NC(=O)N3CCSCC3)cc2s1 | 1.3 | 1 | 0 | 29 | -11
O=C(Cn1cnc2ccccc2c1=O)c1ccc2c(c1)OCCO2 | 1.1 | 1 | 2 | 75* | 39
Cc1cccc(-n2ncc3c(NC4CCCCC4)ncnc32)c1 | 1.5 | 0.9 | -1 | 17 | 12
O=C(CSc1nnc(CNc2ccc(F)cc2)n1-c1ccccc1)N1CCOCC1 | 1.3 | . | . | . | .
SMILES | MT1-MMP txn act | TNAP act mid DEA | MMP-13 inhibitor | SF-1 act | RORA act
O=C(COc1ccccc1)Nc1cccc(-c2nnc(-c3ccccc3)o2)c1 | 1.1 | 0.9 | -12 | 46 | -5
COc1ccc(-c2nn(-c3ccccc3)cc2CO)cc1OC | 1.1 | 0.9 | -42 | 18 | -7
O=C1C=C(c2ccccc2)OC(=O)C1C(=O)c1ccccc1 (configuration not stated) | 1.1 | . | . | . | .
Cc1csc(NC(=O)c2cnccn2)n1 | 1.4 | 1 | -1 | 25 | 22
O=C(Nn1cnc2ccccc2c1=O)c1ccccc1Cl | 1.3 | 1 | 2 | 65* | 37
Cc1cc2n(c(=O)c1C#N)CCCN2c1ccccc1 | 0.9 | . | . | . | .
Oc1ccc(-c2cccc(-c3ccc(O)cc3)n2)cc1 | 1.5 | 0.9 | -7 | 38 | 52*
O=C(Nc1nc2c(ccc3ccccc32)s1)c1ccco1 | 2.3* | 0.9 | -7 | 63* | 59*
COC(=O)C1=C(C)N(CCCC(=O)O)C(=O)NC1c1cccc(Cl)c1Cl (configuration not stated) | 1.2 | . | . | . | .
